Many of the other results were omitted from the sample, so hits are more common in it than they were.
IDH1 R132H inh – blocks human IDH1 R132H reductase activity | AID 624101 | diaphorase/resazurin fluorescence, 60 min | O75874 | inhibition, % at 10 µM | actives 0.18% (n = 70,000); in the data active = inhibition above about 34%; inconclusive = no clear call, values can overlap the other calls; inactive = below about 11%
Target sequence (O75874 whole entry R132H): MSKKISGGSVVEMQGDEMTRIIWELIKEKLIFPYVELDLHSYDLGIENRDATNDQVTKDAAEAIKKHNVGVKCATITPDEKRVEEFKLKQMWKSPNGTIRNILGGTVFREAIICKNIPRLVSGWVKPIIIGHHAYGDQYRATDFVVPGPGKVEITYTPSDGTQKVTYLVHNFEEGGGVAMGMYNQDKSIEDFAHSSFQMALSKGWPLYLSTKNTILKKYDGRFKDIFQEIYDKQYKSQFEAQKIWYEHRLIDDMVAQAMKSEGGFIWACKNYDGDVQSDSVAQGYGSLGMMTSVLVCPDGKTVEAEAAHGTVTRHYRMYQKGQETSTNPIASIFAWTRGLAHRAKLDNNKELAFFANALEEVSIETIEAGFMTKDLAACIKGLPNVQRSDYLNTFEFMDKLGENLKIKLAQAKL
T cruzi growth-1 – T. cruzi proliferation inhibition; T. cruzi beta-gal in NIH3T3, GalScreen luminescence, 90 h; inhibition, % at 8.34 µM; actives 5.9% (n = 77,000); AID 624255;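 active = mean inhibition above about 93%, with at least 55% of replicates each passing it, limit read from the data, passing the limit was not always enough; inconclusive = only one of those two conditions holds; inactive = neither condition holds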
KDM4C inh – inhibitors of human demethylase GASC-1 KDM4C | GST-KDM4C 2-372, H3K9me3 peptide, LANCE TR-FRET | inhibition, % at 12.5 µM | actives 0.15% (n = 96,000);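 active = mean replicate inhibition above about 25%, with at least 55% of replicates also reaching it, limit read from the data, passing the limit was not always enough; inconclusive = only one of those two conditions met; inactive = neither condition met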
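Material: GST-tagged GASC-1 (JMJD2C) catalytic fragment, aa 2-372. Input: enzyme final amount 10 nM. Medium: HEPES buffer, pH 7.5, plus ascorbate. Reagent: H3K9me3 peptide substrate, Fe(II), 2-oxoglutarate. Doses: single dose. Times: reaction 30 min RT, detection step 1 h RT. Measured by: LANCE TR-FRET. Evaluation: Fall in 671/618 emission ratio as inhibition.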
T cruzi growth-2 – Trypanosoma cruzi proliferation inhibition; shares compounds with T cruzi growth-1; T. cruzi beta-gal in NIH3T3, GalScreen luminescence, 90 h; inhibition, % at 8.35 µM; actives 72% (n = 5,600);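 active = mean replicate inhibition above about 95% and at least 55% of replicates individually reaching it, limit read from the data; inconclusive = only one of the two criteria is met; inactive = neither criterion is met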
T cruzi growth-3 – blocks T. cruzi growth in NIH3T3 host cells; shares compounds with T cruzi growth-1; T. cruzi beta-gal in NIH3T3, GalScreen luminescence, 90 h; inhibition, % at 2.09 µM; actives 21% (n = 5,600);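 active = mean inhibition above about 95%, with at least 55% of replicates also reaching it, limit read from the data; inconclusive = meets just one of the two conditions; inactive = meets neither condition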
NIH3T3 tox – kills mouse NIH/3T3 fibroblasts; cytotoxicity (signal decrease), % at 8.35 µM; shares compounds with T cruzi growth-1; AID 651742; NIH/3T3 viability, CellTiter-Glo ATP luminescence, 90 h; actives 14% (n = 5,600);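 active = mean signal decrease across replicates above about 35% based on untreated-well scatter, with enough replicates individually passing, limit read from the data; inconclusive = no rule stated though some were filed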
3T3 cytotox 2 – kills mouse NIH/3T3 fibroblasts; NIH/3T3 viability, CellTiter-Glo ATP luminescence, 90 h; actives 56% (n = 5,600); AID 651744; shares compounds with T cruzi growth-1; inhibition, % at 24.9 µM;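 active = mean loss of cell viability signal at or above a set limit, and enough replicates individually reaching it; inconclusive = meets only the mean limit or only the replicate share; inactive = meets neither condition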
Hits are given with their value; 0 = inactive; ? = inconclusive; - = no result given; ! = repeats disagree.

SMILES	IDH1 R132H inh	T cruzi growth-1	KDM4C inh	T cruzi growth-2	T cruzi growth-3	NIH3T3 tox	3T3 cytotox 2
Cn1c(NCCCN)nc2c1c(=O)n(Cc1ccccc1Cl)c(=O)n2C	0	-	-	-	-	-	-
O=C(NC1CCCC1)c1c(NC(=O)c2cc(-c3ccccn3)nc3ccccc23)sc2c1CCC2	0	-	-	-	-	-	-
CC1(C)C=C(c2ccc(C3=CC(C)(C)NC(C)(C)C3)s2)CC(C)(C)N1	0	-	-	-	-	-	-
C[C@@H]1CN([C@@H](C)CO)C(=O)c2cccc(NC(=O)Nc3ccc4c(c3)OCO4)c2O[C@H]1CN(C)Cc1ccc(C(=O)Nc2ccccc2N)cc1	-	114.6	0	109.7	?	0	29.9
C[C@H](CO)N1C[C@H](C)[C@H](CN(C)C(=O)Nc2ccc(C(F)(F)F)cc2)Oc2c(NC(=O)c3nc4ccccc4s3)cccc2C1=O	-	?	0	103	0	45	80
O=C(C[C@@H]1CC[C@@H]2[C@H](COC[C@H](O)CN2Cc2ccccc2)O1)N1CCOCC1	-	0	0	-	-	-	-
Cc1ccccc1S(=O)(=O)N1[C@H](C#N)[C@H](c2ccc(-c3ccc(F)cc3)cc2)[C@H]1CO	-	101	0	101	0	?	31
CCN(CC(=O)Nc1ccccc1)S(=O)(=O)c1ccc(F)cc1	0	-	-	-	-	-	-
N#Cc1cccc(-c2ccc3c(c2)[C@H]2[C@H](CCN2C(=O)c2ccc4c(c2)OCO4)[C@@H](CO)N3)c1	-	97.5	0	102.9	99.7	0	37.4
Cc1ccc2oc(-c3cc(NC(=O)COc4ccccc4)ccc3Cl)nc2c1	0	-	-	-	-	-	-
CCn1c(SCC(=O)c2ccc(Br)cc2)nnc1-c1cccc(N)c1	0	-	-	-	-	-	-
Cc1noc(C)c1C(=O)N(C)C[C@H]1OCc2ccccc2-c2ccccc2C(=O)N([C@H](C)CO)C[C@H]1C	-	?	0	0	0	0	0
C[C@H]1CCCCO[C@@H](CN(C)S(=O)(=O)c2ccc(F)cc2)[C@@H](C)CN([C@@H](C)CO)C(=O)c2cc(NC(=O)Nc3ccc(F)cc3)ccc2O1	0	96	0	105	99	0	43
C/C=C/c1ccc2c(c1)O[C@H](CN(C)Cc1cccnc1)[C@@H](C)CN([C@H](C)CO)S2(=O)=O	?	105.8	0	102.8	99.5	48.4	70.8
O=C(C[C@@H]1CC[C@H]2[C@@H](COC[C@@H](O)CN2Cc2ccc(Oc3ccccc3)cc2)O1)N1CCOCC1	-	0	0	-	-	-	-
COCC(=O)N1[C@@H](C#N)[C@@H](c2ccc(C#Cc3ccccc3F)cc2)[C@@H]1CO	-	105.9	0	0	0	0	94.5
C[C@@H]1CCCCO[C@@H](CN(C)S(=O)(=O)c2cccs2)[C@@H](C)CN([C@H](C)CO)C(=O)c2cc(NC(=O)NC3CCCCC3)ccc2O1	0	103.1	0	0	0	0	38.6
C[C@@H]1CCCCO[C@@H](CN(C)Cc2ccccc2)[C@H](C)CN([C@H](C)CO)C(=O)c2cc(NC(=O)Nc3ccc(F)cc3)ccc2O1	0	0	0	-	-	-	-
C[C@H](CO)N1C[C@H](C)[C@@H](CN(C)S(=O)(=O)c2ccccc2)Oc2ncc(/C=C/c3ccccc3)cc2C1=O	0	125	0	108	0	0	0
O=C(Nc1ccccc1F)N1CCCCN2[C@@H](CO)[C@@H](c3ccc(C#Cc4cccnc4)cc3)[C@@H]2C1	-	107	0	97	0	0	60
COc1ccc(NC(=O)Nc2cccc3c2O[C@H](CN(C)Cc2ccc(Cl)c(Cl)c2)[C@@H](C)CN([C@H](C)CO)C3=O)cc1	-	0	0	-	-	-	-
CCN1[C@@H]2c3ccc(C4=CCCCC4)c(=O)n3C[C@@H]2[C@@H](CO)[C@@H]1C(=O)NC1Cc2ccccc2C1	-	105	0	106	0	0	41
OC[C@@H]1[C@H](c2ccc(C#Cc3ccccc3)cc2)[C@H]2CN(Cc3cncnc3)CCCCN12	-	119	0	98	102	37	102
O=C(NCCCN1CCOCC1)c1ccc2nc(-c3ccccc3)c(-c3ccccc3)nc2c1	0	-	-	-	-	-	-
COCC#Cc1cnc2c(c1)C(=O)N([C@H](C)CO)C[C@H](C)[C@H](CN(C)C(=O)C1CC1)O2	-	0	0	-	-	-	-
SMILES	IDH1 R132H inh	T cruzi growth-1	KDM4C inh	T cruzi growth-2	T cruzi growth-3	NIH3T3 tox	3T3 cytotox 2
N#Cc1cccc(-c2ccc3c(c2)[C@@H]2[C@@H](CCN2C(=O)c2ccncc2)[C@@H](CO)N3)c1	-	103.2	0	97.4	0	0	0
Cc1nc(SCC(=O)Nc2oc(-c3ccccc3)c(-c3ccccc3)c2C#N)nc2c1CCCC2	0	-	-	-	-	-	-
C[C@@H]1CCCCO[C@@H](CN(C)S(=O)(=O)c2ccccc2)[C@@H](C)CN([C@@H](C)CO)C(=O)c2cc(NS(=O)(=O)c3ccccc3)ccc2O1	0	0	0	-	-	-	-
O=S(=O)(Cc1ccccc1)N1CCCCN2[C@@H](CO)[C@@H](c3ccc(-c4ccccc4)cc3)[C@@H]2C1	-	99.1	0	102.5	0	0	106.7
O=C(CN(C1CCCCC1)S(=O)(=O)c1ccc(Br)cc1)Nc1c(F)cccc1F	0	-	-	-	-	-	-
C/C=C/c1ccc2c(c1)O[C@@H](CN(C)S(=O)(=O)c1ccccc1OC)[C@H](C)CN([C@@H](C)CO)S2(=O)=O	0	116	0	107	0	44	56
CCn1c(SCC(=O)N2CCc3ccccc32)nnc1-c1ccc([N+](=O)[O-])cc1	0	-	-	-	-	-	-
Cc1ccc(S(=O)(=O)N(C)C[C@@H]2OCCCC[C@H](C)Oc3ccc(NC(=O)c4ccccc4)cc3C(=O)N([C@@H](C)CO)C[C@H]2C)cc1	-	0	0	-	-	-	-
CC(C)C#Cc1ccc2c(c1)O[C@@H](CN(C)Cc1cccnc1)[C@@H](C)CN([C@@H](C)CO)S2(=O)=O	-	0	0	-	-	-	-
C[C@@H]1CN([C@@H](C)CO)C(=O)c2cc(NS(=O)(=O)c3ccc(F)cc3)ccc2O[C@@H](C)CCCCO[C@H]1CN(C)Cc1ccccc1	-	0	0	-	-	-	-
CS(=O)(=O)Nc1ccc2c(c1)[C@@H]1C[C@@H](CC(=O)NCc3ccccc3F)O[C@@H](CO)[C@@H]1O2	0	0	0	-	-	-	-
O=C(C[C@H]1CC[C@H](NC(=O)Nc2cc(F)ccc2F)[C@@H](CO)O1)NCc1ccncn1	0	0	0	-	-	-	-
COc1cc([N+](=O)[O-])ccc1NC(=S)NCc1cn(-c2ccccc2)nc1-c1ccccc1	0	-	-	-	-	-	-
COc1ccccc1-c1ccc([C@H]2[C@@H](CO)N(C(=O)c3cccc(F)c3)[C@H]2C#N)cc1	0	0	0	-	-	-	-
Cc1cc(C)nc(SC(C)C(=O)Nc2ccc(Cl)cc2)n1 (stereo unspecified)	0	-	-	-	-	-	-
COc1cccc(NC(=O)N(C)C[C@H]2Oc3cc(C#Cc4ccncc4)ccc3S(=O)(=O)N([C@H](C)CO)C[C@@H]2C)c1	0	0	0	-	-	-	-
